In test [1] the target is Forkhead box protein O3 (Homo sapiens) (UniProt O43524). Nature of the test: Inhibition of FKHRL1 phosphorylation in Thr-32 residue human A549 cells measured after 3 hrs by immunoblotting analysis. It counts as cell-based. The conditions noted are these: dose <= 2.0 µM. The procedure, abridged: (§1)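 A549 cells treated over 0 to 2.0 μM; lysed in 10 mM Tris–HCl pH 7.4, 50 mM NaCl, NaF, pyrophosphate, vanadate, EDTA, protease inhibitors, 0.5% NP-40, 0.1% SDS; proteins resolved by SDS-PAGE, blotted to PVDF, probed with phospho-specific antibodies, HRP secondary, ECL detection.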

For test [2], the system named is WiDr. In words: Antitumor activity against human WiDr cells xenografted in nude mouse assessed as inhibition of tumor growth at 400 mg/kg, po administered on day 0 to 13 except for day 3 and 10 measured after 14 days. It counts as functional, organism-based. The conditions noted are these: time 14.0 day. In short, it runs like this: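 Female BALB/c-background nude mice were implanted s.c. with 3 × 3 × 3 mm tumor fragments. At 100–300 mm3 tumor volume (day 0), groups of five were randomized and dosed orally at 400 mg/kg on days 0–13, skipping days 3 and 10. Caliper volume was (L×W2)/2, relative to day 0 (RTV). T/C% on day 14 = 100 × mean treated RTV / mean control RTV.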
For orientation: In xenograft studies the graft and the host belong to different species.

The test system of test [3] is NCI-H522. Nature of the test: Growth inhibition of human NCI-H522 cells measured after 48 hrs by sulforhodamine B assay. It counts as functional. The procedure, abridged:
(§2)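 JFCR39 panel lines were grown in RPMI 1640 with 5% FBS, penicillin and streptomycin at 37 °C in 5% CO2. After 48 h of drug exposure, total cellular protein was measured by sulforhodamine B staining. GI50 was calculated by a previously described method.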
(In SRB staining, fixed cells bind dye roughly in proportion to their protein.)

For test [4], the system named is MDA-MB-231. Nature of the test: Growth inhibition of human MDA-MB-231 cells measured after 48 hrs by sulforhodamine B assay. It counts as functional. In short, it runs like this:
as §2

Test [5] relates to OVCAR-3. In words: Induction of apoptosis in human OVCAR-3 cells assessed as increase in apoptotic cells at 10 uM measured after 48 hrs by propidium iodide staining based flow cytometric analysis. It counts as functional, cell-based. In short, it runs like this: (§3)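 Cells harvested, washed in ice-cold PBS, fixed in 70% ethanol, washed twice in ice-cold PBS, treated with RNase A (500 μg/mL) at 37 °C for 1 h, stained with propidium iodide (25 μg/mL); DNA content read by flow cytometry.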
For orientation: A flow cytometer gives signals particle by particle.

For test [6], the system named is KM12. Nature of the test: Growth inhibition of human KM12 cells measured after 48 hrs by sulforhodamine B assay. It counts as functional. The procedure, abridged:
as §2

In test [7] the test system is HCC 2998. Nature of the test: Growth inhibition of human HCC 2998 cells measured after 48 hrs by sulforhodamine B assay. It counts as functional. The procedure, abridged: as §2
In test [8] the test system is A549. Nature of the test: Induction of apoptosis in human A549 cells assessed as increase in apoptotic cells at 10 uM measured after 48 hrs by propidium iodide staining based flow cytometric analysis. It counts as functional, cell-based. The procedure, abridged:
as §3

Test [9] has as its system HCT-15. Nature of the test: Growth inhibition of human HCT-15 cells measured after 48 hrs by sulforhodamine B assay. It counts as functional. The procedure, abridged: as §2
Test [10] has as its system A549. Nature of the test: Induction of cell cycle arrest in human A549 cells assessed as accumulation of cells at G1 phase at 10 uM incubated for 24 hrs by propidium iodide staining based flow cytometric analysis.
Test [11] has as its target Mitogen-activated protein kinase 3 (Homo sapiens) (UniProt P27361). Nature of the test: Inhibition of ERK1 phosphorylation at Thr-202/Tyr-204 residues in human A549 cells measured after 3 hrs by immunoblotting analysis. Particulars: dose <= 2.0 µM.
For test [12], the system named is St-4. Nature of the test: Growth inhibition of human St-4 cells measured after 48 hrs by sulforhodamine B assay. It counts as functional. The procedure, abridged: as §2
The target in test [13] is Ribosomal protein S6 kinase beta-1 (Homo sapiens) (UniProt P23443). Nature of the test: Inhibition of p70S6K phosphorylation at Thr-389 residue in human A549 cells measured after 3 hrs by immunoblotting analysis. It counts as cell-based. The conditions noted are these: dose <= 2.0 µM. In short, it runs like this:
as §1

Active and inactive are the calls of the source. The calls are words filed in the database; no cut-off is given here.

Ribosomal protein S6 kinase beta-1 (Homo sapiens), sequence (P23443 whole entry, looked up): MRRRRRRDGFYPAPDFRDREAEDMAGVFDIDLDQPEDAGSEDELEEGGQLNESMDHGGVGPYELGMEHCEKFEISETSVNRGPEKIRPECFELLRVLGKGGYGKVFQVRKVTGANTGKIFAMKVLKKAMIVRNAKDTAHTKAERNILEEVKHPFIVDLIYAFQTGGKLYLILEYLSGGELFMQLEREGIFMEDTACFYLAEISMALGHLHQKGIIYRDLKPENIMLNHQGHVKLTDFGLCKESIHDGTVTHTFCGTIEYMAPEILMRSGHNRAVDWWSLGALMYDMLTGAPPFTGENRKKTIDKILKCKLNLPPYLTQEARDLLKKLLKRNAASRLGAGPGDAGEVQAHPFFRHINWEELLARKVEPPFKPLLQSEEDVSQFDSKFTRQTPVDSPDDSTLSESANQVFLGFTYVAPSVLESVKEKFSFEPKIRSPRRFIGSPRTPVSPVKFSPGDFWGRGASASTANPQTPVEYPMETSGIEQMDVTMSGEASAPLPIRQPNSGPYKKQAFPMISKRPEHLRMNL
Forkhead box protein O3 (Homo sapiens), sequence (O43524 whole entry): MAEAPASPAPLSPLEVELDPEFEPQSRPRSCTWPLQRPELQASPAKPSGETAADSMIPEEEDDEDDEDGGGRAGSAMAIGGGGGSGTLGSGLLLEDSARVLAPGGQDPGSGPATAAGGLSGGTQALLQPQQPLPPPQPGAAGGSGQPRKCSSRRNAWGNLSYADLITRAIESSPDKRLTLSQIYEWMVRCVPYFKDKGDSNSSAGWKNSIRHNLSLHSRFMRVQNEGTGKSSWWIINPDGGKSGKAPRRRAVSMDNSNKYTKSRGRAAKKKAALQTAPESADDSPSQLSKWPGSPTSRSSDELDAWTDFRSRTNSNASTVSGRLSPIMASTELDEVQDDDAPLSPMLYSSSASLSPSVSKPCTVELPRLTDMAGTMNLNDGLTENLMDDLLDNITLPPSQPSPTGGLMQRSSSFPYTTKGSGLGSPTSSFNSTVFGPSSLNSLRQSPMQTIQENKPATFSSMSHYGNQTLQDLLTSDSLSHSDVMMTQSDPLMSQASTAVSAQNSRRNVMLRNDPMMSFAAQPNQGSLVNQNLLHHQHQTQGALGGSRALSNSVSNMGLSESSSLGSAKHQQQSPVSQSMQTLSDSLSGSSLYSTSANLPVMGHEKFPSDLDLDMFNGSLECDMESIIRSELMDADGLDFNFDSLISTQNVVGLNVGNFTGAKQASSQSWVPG
Mitogen-activated protein kinase 3 (Homo sapiens), sequence (P27361 whole entry): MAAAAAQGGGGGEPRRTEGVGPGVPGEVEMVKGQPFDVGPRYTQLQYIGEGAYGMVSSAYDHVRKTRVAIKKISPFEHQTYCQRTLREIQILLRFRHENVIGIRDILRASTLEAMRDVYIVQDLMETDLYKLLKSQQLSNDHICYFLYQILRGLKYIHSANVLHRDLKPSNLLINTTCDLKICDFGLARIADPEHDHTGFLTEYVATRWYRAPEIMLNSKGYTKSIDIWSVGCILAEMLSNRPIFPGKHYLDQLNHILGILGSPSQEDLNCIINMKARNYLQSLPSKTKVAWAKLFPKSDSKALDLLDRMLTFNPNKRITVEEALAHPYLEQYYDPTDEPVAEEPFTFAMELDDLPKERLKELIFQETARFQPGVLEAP

As to `FC(F)c1nc2ccccc2n1-c1nc(N2CCOCC2)nc(N2CCOCC2)n1` [ZSTK-474], the inhibition result in test [1] and in test [13] was “Dose-Dependent Effect” each time. The result in test [2], in [5] and in test [10] was Active. The GI50 (commonly the concentration at which growth is held to half of that of the control) in test [3] was 151 nM; in test [4] it was 562 nM; in [6], 1660 nM; in [7], 245 nM; in [9] it was 513 nM; in test [12], 1700 nM. Also, in test [8], the result was inactive. Also, the inhibition result in test [11] is “inactive”.

For the origin of these results see ChEMBL document CHEMBL5661968, “Antitumor activity of ZSTK474, a new phosphatidylinositol 3-kinase inhibitor” (J Natl Cancer Inst, 2006).
